Published values collected from several papers.
Compare with care: the assays were run in different laboratories.
Read-out: cell growth or viability

Structure (SMILES)	cell line	test	setting	quantity	value
NS(=O)(=O)c1ccc(-c2ccc(Nc3ccc(Cl)cc3)cc2)cc1	BHK-21	MTT	100 µM	viability	60%
CNC(=N)NCCC[C@H](N)C(=O)O	RAW264.7	MTT	250 µg/mL, 24 h, LPS-stimulated	viability	> 85%
Cc1cc(C)cc(Nc2ccc(-c3ccc(S(N)(=O)=O)cc3)cc2)c1	BHK-21	MTT	100 µM	viability	88%
COc1cccc2c1C(=O)c1c(O)c3c(c(O)c1C2=O)C[C@@](O)(C(=O)CO)C[C@@H]3O[C@H]1C[C@H](N)[C@H](O)[C@H](C)O1	Vero	MTT	72 h	CC50	9.6 µM
NC(=NCc1ccccc1)NC(=O)c1nc(Cl)c(N)nc1N	BHK-21	CCK-8	48 h	CC50	44.5 µM
Nc1nc2c(ncn2COCCO)c(=O)[nH]1	Vero	MTT	48 h	CC50	320 µM
O=C1C(=O)c2cccnc2-c2ncccc21	Vero	MTT	72 h	CC50	> 200 µM
CC1=NN(c2ccc(C)c(C)c2)C(=O)/C1=N\Nc1cccc(-c2cccc(C(=O)O)c2)c1O	BHK-21	CCK-8	48 h	CC50	104 µM
O=C(C1CCCCC1)N1CC(=O)N2CCc3ccccc3C2C1 (centres unmarked)	Vero	MTT	72 h	CC50	> 200 µM
COC(=O)c1ccc(Nc2ccc(-c3ccc(S(N)(=O)=O)cc3)cc2)cc1	BHK-21	MTT	100 µM	viability	68%
Cc1cc(-c2ccc(/N=N/c3ccc4c(S(=O)(=O)O)cc(S(=O)(=O)O)c(N)c4c3O)c(C)c2)ccc1/N=N/c1ccc2c(S(=O)(=O)O)cc(S(=O)(=O)O)c(N)c2c1O	BHK-21	CCK-8	48 h	CC50	242 µM
